Measured values taken from ChEMBL document CHEMBL2346664, “Synthesis, characterization and in vitro anticancer evaluation of novel 1,2,4-triazolin-3-one derivatives” (2013).

Assays:
Assay type in all cases: functional
NCI-H460 = experiment: Growth inhibition of human NCI-H460 cells assessed as cell growth at 10 uM after 48 hrs by sulforhodamine B assay; settings: NCI-H460, 48 h
Outline: (§1)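 NCI-60 single-dose screen at 10^-5 M. Cells plated at 5,000–40,000/well by doubling time and grown 24 h at 37 °C, 5% CO2, then drug added from DMSO stock for 48 h continuous exposure. Adherent cells fixed with cold TCA (final 10%), suspension cells with 16% TCA. SRB stain read at 515 nm. Reported as growth percent relative to untreated controls and time-zero plates.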

KM12 [1] = experiment: Growth inhibition of human KM12 cells assessed as cell growth at 10 uM after 48 hrs by sulforhodamine B assay; settings: KM12, 48 h, read-out: Activity
Outline: (§2)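 NCI-60 primary single-dose screen at 10^-5 M, 48 h continuous exposure. Adherent cells were fixed with cold TCA (10% final) and suspension cells with 16% final TCA, then stained with 0.4% SRB in 1% acetic acid. Bound dye was solubilized in 10 mM Tris base and read at 515 nm. Output is growth percent relative to untreated controls, and GI% is 100 minus growth percent.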

COLO 205 = experiment: Growth inhibition of human COLO205 cells assessed as cell growth at 10 uM after 48 hrs by sulforhodamine B assay; settings: COLO 205, 48 h, read-out: Activity; outline: as §2
OVCAR-4 = experiment: Growth inhibition of human OVCAR4 cells assessed as cell growth at 10 uM after 48 hrs by sulforhodamine B assay; settings: OVCAR-4, 48 h, read-out: Activity; outline: as §1
Malme-3M = experiment: Growth inhibition of human MALME-3M cells assessed as cell growth at 10 uM after 48 hrs by sulforhodamine B assay; settings: read-out: Activity; outline: as §2
RPMI-8226 = experiment: Growth inhibition of human RPMI8226 cells assessed as cell growth at 10 uM after 48 hrs by sulforhodamine B assay; settings: RPMI-8226, 48 h, read-out: Activity; outline: as §1
A549 = experiment: Growth inhibition of human A549 cells assessed as cell growth at 10 uM after 48 hrs by sulforhodamine B assay; settings: A549, 48 h, read-out: Activity
Outline: (§3)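 NCI-60 primary screen at a single dose of 10^-5 M. Output is mean growth percent of treated cells relative to untreated controls, where values between 0 and 100 indicate growth inhibition and values below 0 indicate cytotoxicity. Cells were plated 24 h before drug, incubated 48 h at 37 °C, 5% CO2, and stained with SRB after TCA fixation. Suspension cells were fixed with 80% TCA (16% final).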

HOP-92 = experiment: Growth inhibition of human HOP92 cells assessed as cell growth at 10 uM after 48 hrs by sulforhodamine B assay; settings: HOP-92, 48 h, read-out: Activity; outline: as §2
LOX IMVI = experiment: Growth inhibition of human LOXIMVI cells assessed as cell growth at 10 uM after 48 hrs by sulforhodamine B assay; settings: read-out: Activity; outline: as §2
SK-MEL-2 = experiment: Growth inhibition of human SK-MEL-2 cells assessed as cell growth at 10 uM after 48 hrs by sulforhodamine B assay; settings: SK-MEL-2, 48 h, read-out: Activity; outline: as §1
ACHN = experiment: Growth inhibition of human ACHN cells assessed as cell growth at 10 uM after 48 hrs by sulforhodamine B assay; settings: read-out: Activity; outline: as §3
SR [2] = experiment: Growth inhibition of human SR cells assessed as cell growth at 10 uM after 48 hrs by sulforhodamine B assay; settings: read-out: Activity; outline: as §1
K562 = experiment: Growth inhibition of human K562 cells assessed as cell growth at 10 uM after 48 hrs by sulforhodamine B assay; settings: K562, 48 h, read-out: Activity; outline: as §2
TK-10 = experiment: Growth inhibition of human TK10 cells assessed as cell growth at 10 uM after 48 hrs by sulforhodamine B assay; settings: TK-10, 48 h, read-out: Activity; outline: as §1
SNB-19 = experiment: Growth inhibition of human SNB19 cells assessed as cell growth at 10 uM after 48 hrs by sulforhodamine B assay; settings: SNB-19, 48 h, read-out: Activity; outline: as §1
HOP-62 = experiment: Growth inhibition of human HOP62 cells assessed as cell growth at 10 uM after 48 hrs by sulforhodamine B assay; settings: HOP-62, 48 h, read-out: Activity; outline: as §2
SNB-75 = experiment: Growth inhibition of human SNB75 cells assessed as cell growth at 10 uM after 48 hrs by sulforhodamine B assay; settings: SNB-75, 48 h, read-out: Activity; outline: as §1
SK-MEL-5 = experiment: Growth inhibition of human SK-MEL-5 cells assessed as cell growth at 10 uM after 48 hrs by sulforhodamine B assay; settings: SK-MEL-5, 48 h, read-out: Activity; outline: as §1
SF-539 = experiment: Growth inhibition of human SF539 cells assessed as cell growth at 10 uM after 48 hrs by sulforhodamine B assay; settings: SF-539, 48 h, read-out: Activity; outline: as §1
UACC-257 = experiment: Growth inhibition of human UACC257 cells assessed as cell growth at 10 uM after 48 hrs by sulforhodamine B assay; settings: UACC-257, 48 h, read-out: Activity; outline: as §1
MDA-MB-435 = experiment: Growth inhibition of human MDA-MB-435 cells assessed as cell growth at 10 uM after 48 hrs by sulforhodamine B assay; settings: MDA-MB-435, 48 h, read-out: Activity; outline: as §2
MCF7 = experiment: Growth inhibition of human MCF7 cells assessed as cell growth at 10 uM after 48 hrs by sulforhodamine B assay; settings: MCF7, 48 h, read-out: Activity; outline: as §2
SK-MEL-28 = experiment: Growth inhibition of human SK-MEL-28 cells assessed as cell growth at 10 uM after 48 hrs by sulforhodamine B assay; settings: SK-MEL-28, 48 h, read-out: Activity; outline: as §1
A498 = experiment: Growth inhibition of human A498 cells assessed as cell growth at 10 uM after 48 hrs by sulforhodamine B assay; settings: A498, 48 h, read-out: Activity; outline: as §3
CCRF-CEM = experiment: Growth inhibition of human CCRF-CEM cells assessed as cell growth at 10 uM after 48 hrs by sulforhodamine B assay; settings: read-out: Activity; outline: as §3
HCT-116 = experiment: Growth inhibition of human HCT116 cells assessed as cell growth at 10 uM after 48 hrs by sulforhodamine B assay; settings: HCT-116, 48 h, read-out: Activity; outline: as §2
IGROV-1 = experiment: Growth inhibition of human IGROV1 cells assessed as cell growth at 10 '-8 M after 48 hrs by sulforhodamine B assay; settings: IGROV-1, 48 h, read-out: Activity
KM12 [3] = experiment: Growth inhibition of human KM12 cells after 48 hrs by sulforhodamine B assay; settings: KM12, 48 h
Outline: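 NCI 60-cell-line five-dose screen. Cells were plated at 5,000–40,000/well by doubling time and grown 24 h at 37 °C, 5% CO2. Time-zero plates were TCA-fixed. Drug from DMSO stock was tested at 0.01, 0.1, 1, 10 and 100 µM final for 48 h continuous exposure. Read-out was SRB at 515 nm. GI50 is the concentration giving 50% reduction in net protein increase versus untreated control.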

SR [4] = experiment: Growth inhibition of human SR cells assessed as cell growth at 10 '-4 M after 48 hrs by sulforhodamine B assay; settings: read-out: Activity

Compound	growth at 10 µM (KM12 [1]) [%]	growth at 10 µM (COLO 205) [%]	growth at 10 µM (OVCAR-4) [%]	growth at 10 µM (Malme-3M) [%]	growth at 10 µM (RPMI-8226) [%]	growth at 10 µM (A549) [%]	growth at 10 µM (HOP-92) [%]	growth at 10 µM (LOX IMVI) [%]	growth at 10 µM (SK-MEL-2) [%]	growth at 10 µM (ACHN) [%]	growth at 10 µM (SR [2]) [%]	growth at 10 µM (K562) [%]	growth at 10 µM (TK-10) [%]	growth at 10 µM (SNB-19) [%]	growth at 10 µM (HOP-62) [%]	growth at 10 µM (SNB-75) [%]	growth at 10 µM (SK-MEL-5) [%]	growth at 10 µM (SF-539) [%]	growth at 10 µM (UACC-257) [%]	growth at 10 µM (MDA-MB-435) [%]	further results
Cc1nn(-c2ccc(Cl)cc2)c(=O)n1CCN1CCOCC1	81.3	107	93.4	59.1	83.1	56.4	30.1	81.6	61.1	38.7	95.3	70.1	64.4	58.7	33.8	7.65	80.3	67	73.4	84.9	growth at 10 µM (NCI-H460; read-out: Activity): 41.8%; growth at 10 µM (MCF7): 73.4%; growth at 10 µM (SK-MEL-28): 92.9%; growth at 10 µM (A498): 105%; growth at 10 µM (CCRF-CEM): 63.2%; growth at 10 µM (HCT-116): 29.5%
Cc1cc(=O)oc2cc(OCCn3c(C)nn(-c4ccc(Cl)cc4)c3=O)ccc12	31.4	10.6	67.1	32.9	31	30.2	47.4	48	3.55	41.9	21.2	16.3	59.6	54.5	27.4	20.4	10.8	29.5	22.5	-38.5	inhibition of growth at 10 µM (NCI-H460; read-out: GI): 17.2%; growth at 0.01 µM (IGROV-1): 108%; GI50 (KM12 [3]): 1.66 µM; TGI (KM12 [3]): > 1 µM; CC50 (KM12 [3]; read-out: LD50 (the source's name)): > 1 µM; growth at 100 µM (SR [4]): -13%; growth at 10 µM (MCF7): 15.8%; growth at 10 µM (SK-MEL-28): 40.8%; growth at 10 µM (A498): 25.7%; growth at 10 µM (CCRF-CEM): 13.4%; growth at 10 µM (HCT-116): 15.1%
